Results taken from ChEMBL document CHEMBL4706509, “Oligosaccharide-camptothecin conjugates as potential antineoplastic drugs: Design, synthesis and biological evaluation” (Eur J Med Chem, 2020).
≈ marks a conversion by molar mass, not a printed value. Calls of active or inactive are those of the source. The calls are words filed in the database; no cut-off is given here.

Assays:
[1] = target: T1, DNA topoisomerase 1 (Homo sapiens) (UniProt P11387); test: Inhibition of human recombinant Topoisomerase 1 using supercoiled pBR322 DNA as substrate at 50 uM incubated for 30 mins by ethidium bromide staining based agarose gel electrophoresis
T1 sequence (whole entry): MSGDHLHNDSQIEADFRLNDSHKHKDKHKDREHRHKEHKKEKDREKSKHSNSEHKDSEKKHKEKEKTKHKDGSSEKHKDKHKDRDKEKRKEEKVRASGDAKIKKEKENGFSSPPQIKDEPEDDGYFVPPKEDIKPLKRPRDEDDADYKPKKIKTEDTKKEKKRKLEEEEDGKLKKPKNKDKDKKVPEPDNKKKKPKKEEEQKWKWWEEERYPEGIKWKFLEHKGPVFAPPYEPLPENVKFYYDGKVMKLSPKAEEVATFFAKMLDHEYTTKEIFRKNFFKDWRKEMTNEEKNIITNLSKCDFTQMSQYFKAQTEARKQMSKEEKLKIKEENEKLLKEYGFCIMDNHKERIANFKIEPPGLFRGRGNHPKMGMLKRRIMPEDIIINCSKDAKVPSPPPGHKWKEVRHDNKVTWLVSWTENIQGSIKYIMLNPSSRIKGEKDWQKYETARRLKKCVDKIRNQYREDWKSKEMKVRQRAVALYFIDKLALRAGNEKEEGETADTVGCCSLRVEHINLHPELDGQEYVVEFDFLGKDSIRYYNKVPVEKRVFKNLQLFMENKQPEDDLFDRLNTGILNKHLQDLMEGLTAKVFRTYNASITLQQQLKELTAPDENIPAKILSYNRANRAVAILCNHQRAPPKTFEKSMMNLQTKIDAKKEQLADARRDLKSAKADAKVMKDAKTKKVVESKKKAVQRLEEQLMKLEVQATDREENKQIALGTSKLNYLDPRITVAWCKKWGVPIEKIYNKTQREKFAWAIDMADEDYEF
Summary of the method: (§1)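 Cell-free relaxation assay: 1 U recombinant human Topo I with 0.5 µg supercoiled pBR322 in Topo I buffer (Tris-HCl pH 8.0, KCl, MgCl2, DTT, 0.1% BSA), 37 °C for 30 min. 10-HCPT and irinotecan as positive controls. Supercoiled, relaxed and nicked forms resolved on 0.8% agarose in TAE, 90 V for 2 h, ethidium bromide stained.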

[2] = Stability of compound in 10% phosphate buffer assessed as proportion of lactone form level at pH 7.4 measured after 48 hrs by HPLC analysis; assay type: physicochemical; details: read-out: Drug metabolism
Summary of the method: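 1.0 mg dissolved in 50 mL 0.1 M phosphate buffer, pH 7.4, and shaken at 37 °C. […] Lactone versus carboxylate (ring-opened) form quantified by HPLC area normalisation. Mean of triplicate determinations.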

HEK293 = test: Cytotoxicity against human HEK293 cells assessed as reduction in cell viability measured after 48 hrs by MTT assay; assay type: cell-based; details: HEK293, 48 h
Summary of the method: (§2)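 MTT assay; cells seeded in 96-well plates, exposed 48 h to freshly prepared compound at five concentrations, four replicate wells each; MTT (5 mg/mL) added for 4 h, formazan dissolved in DMSO, absorbance at 490 nm. IC50 by nonlinear regression; mean of three independent experiments.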

[3] = target: T1, DNA topoisomerase 1 (Homo sapiens); test: Inhibition of human recombinant Topoisomerase 1 using supercoiled pBR322 DNA as substrate at 100 uM incubated for 30 mins by ethidium bromide staining based agarose gel electrophoresis; summary of the method: as §1
[4] = Aqueous solubility of the compound in 0.1 M Na2HPO4 solution at pH 7.4 incubated for 24 hrs by HPLC analysis; assay type: physicochemical; details: 0.1 M Na2HPO4 solution, pH 7.4
Summary of the method: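 Excess solid shaken in 0.2 mL 0.1 M phosphate buffer, pH 7.4, at 25 °C for 24 h, then filtered. Filtrate (100 µL) diluted to 1.5 mL and analysed by isocratic HPLC (CH3CN:H2O 40/60, 1.0 mL/min, 35 °C column, 254 nm). Concentration read from a calibration curve built from DMSO standards. Values are the mean of triplicate determinations, in mg/mL.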

HepG2 = test: Antitumor activity against human HepG2 cells assessed as inhibition of cell growth measured after 48 hrs by MTT assay; assay type: functional, cell-based; details: HepG2, 48 h; summary of the method: as §2
SW1990 = test: Antitumor activity against human SW1990 cells assessed as inhibition of cell growth measured after 48 hrs by MTT assay; assay type: functional, cell-based; details: SW1990, 48 h; summary of the method: as §2
HCT-116 = test: Antitumor activity against human HCT-116 cells assessed as inhibition of cell growth measured after 48 hrs by MTT assay; assay type: functional, cell-based; details: HCT-116, 48 h; summary of the method: as §2
[5] = Ratio of test compound solubility to camptothecin solubility in 0.1 M Na2HPO4 solution at pH 7.4 incubated for 24 hrs by HPLC analysis; assay type: physicochemical; details: buffer, pH 7.4, 24 h
[6] = Toxicity in iv dosed ICR mouse measured for 14 days; assay type: organism-based; details: in vivo, time 14 day

SMILES | inhibition [1] | remaining at 48 h [2] | IC50 (HEK293) | inhibition [3] | solubility at 24 h [4] | IC50 (HepG2) | IC50 (SW1990) | IC50 (HCT-116) | Ratio [5] | LD50 at 336 h [6]
CC[C@@]1(OC(=O)NCCOCCO[C@@H]2O[C@H](COC(C)=O)[C@H](OC(C)=O)[C@H](OC(C)=O)[C@H]2OC(C)=O)C(=O)OCc2c1cc1n(c2=O)Cc2cc3ccccc3nc2-1 | Active | 91% | > 100 µM | Active | 500 µg/mL (≈ 0.617 mM) | 5.6 µM | 15.7 µM | 3.5 µM |  | 
CC[C@@]1(OC(=O)NCCOCCO[C@@H]2O[C@H](CO)[C@@H](O)[C@H](OC(N)=O)[C@@H]2O)C(=O)OCc2c1cc1n(c2=O)Cc2cc3ccccc3nc2-1 | Active | 92% | 52.1 µM | Active | 16300 µg/mL (≈ 23.8 mM) | 0.9 µM | 5.2 µM | 1.2 µM | 2717 | 
CCc1c2c(nc3ccc(OC(=O)N4CCC(N5CCCCC5)CC4)cc13)-c1cc3c(c(=O)n1C2)COC(=O)[C@]3(O)CC [IRINOTECAN] |  |  | > 100 µM | Active |  | > 100 µM | > 100 µM | > 100 µM |  | 85.1 mg/kg
